Measurements published in ChEMBL document CHEMBL1765019, “Design, synthesis and biological activity of thiazolidine-4-carboxylic acid derivatives as novel influenza neuraminidase inhibitors” (Bioorg Med Chem, 2011).

Molecular target: Neuraminidase (Influenza A virus, UniProt B4URF0)
Test: Inhibition of influenza A virus neuraminidase assessed as cleavage of MUNANA substrate by fluorescence assay
In short: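 Screening-kit NA enzyme, not from an avian H5N1 strain, incubated with buffer, substrate and inhibitor at 37 °C. Reaction stopped with stop solution. IC50 taken from percent inhibition plotted against inhibitor concentration; each point in duplicate.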

Row | Compound | IC50 [µM]
1 | O=C(O)[C@@H]1CSC(c2ccccc2O)N1 (mixture of isomers) | 20.2
2 | O=C(O)[C@@H]1CSC(c2ccccc2[N+](=O)[O-])N1 (mixture of isomers) | 22.5
3 | NCC(=O)N1C(c2ccccc2)SC[C@H]1C(=O)O (mixture of isomers) | 0.53
4 | COc1cccc(C2SC[C@@H](C(=O)O)N2C(=O)CCl)c1O (mixture of isomers) | 7.92
5 | O=C(O)[C@@H]1CSC(c2ccco2)N1 (mixture of isomers) | 43.1
6 | O=C(O)c1ccccc1C1SC[C@@H](C(=O)O)N1C(=O)CCl (mixture of isomers) | 10.7
7 | COc1cccc(C2SC[C@@H](C(=O)O)N2C(=O)Cc2ccccc2)c1O (mixture of isomers) | 1.62
8 | NCC(=O)N1C(c2ccco2)SC[C@H]1C(=O)O (mixture of isomers) | 0.98
9 | O=C(O)[C@@H]1CSC(c2ccccc2[N+](=O)[O-])N1C(=O)Cc1ccccc1 (mixture of isomers) | 1.87
10 | N#Cc1ccc(C2SC[C@@H](C(=O)O)N2C(=O)Cc2ccccc2)cc1 (mixture of isomers) | 2.47
11 | O=C(O)[C@@H]1CSC(c2ccco2)N1C(=O)Cc1ccccc1 (mixture of isomers) | 2.89
12 | N#Cc1ccc(C2N[C@H](C(=O)O)CS2)cc1 (mixture of isomers) | 23.4
13 | NCC(=O)N1C(c2ccccc2O)SC[C@H]1C(=O)O (mixture of isomers) | 0.21
14 | O=C(O)[C@@H]1CSC(c2ccco2)N1C(=O)CCl (mixture of isomers) | 12.9
15 | O=C(O)[C@@H]1CSC(c2ccccc2)N1C(=O)Cc1ccccc1 (mixture of isomers) | 1.21
16 | NCC(=O)N1C(c2ccccc2[N+](=O)[O-])SC[C@H]1C(=O)O (mixture of isomers) | 1.02
17 | O=C(O)[C@@H]1CSC(c2ccccc2)N1C(=O)CCl (mixture of isomers) | 7.53
18 | COc1cccc(C2N[C@H](C(=O)O)CS2)c1O (mixture of isomers) | 12.3
19 | O=C(O)c1ccccc1C1N[C@H](C(=O)O)CS1 (mixture of isomers) | 18.1
20 | O=C(O)[C@@H]1CSC(c2ccccc2[N+](=O)[O-])N1C(=O)CCl (mixture of isomers) | 7.65
21 | O=C(O)[C@@H]1CSC(c2ccccc2O)N1C(=O)CCl (mixture of isomers) | 5.84
22 | O=C(O)[C@@H]1CSC(c2ccccc2)N1 (mixture of isomers) | 21.3
23 | NCC(=O)N1C(c2ccccc2C(=O)O)SC[C@H]1C(=O)O (mixture of isomers) | 0.28
24 | N#Cc1ccc(C2SC[C@@H](C(=O)O)N2C(=O)CN)cc1 (mixture of isomers) | 0.81
25 | N#Cc1ccc(C2SC[C@@H](C(=O)O)N2C(=O)CCl)cc1 (mixture of isomers) | 8.64
26 | COc1cccc(C2SC[C@@H](C(=O)O)N2C(=O)CN)c1O (mixture of isomers) | 0.14
27 | O=C(O)[C@@H]1CSC(c2ccccc2O)N1C(=O)Cc1ccccc1 (mixture of isomers) | 0.65
28 | O=C(O)c1ccccc1C1SC[C@@H](C(=O)O)N1C(=O)Cc1ccccc1 (mixture of isomers) | 1.92
